Compound activity from PubChem.
Cneo AK release = causes C. neoformans cell lysis; adenylate kinase release luminescence, 4 h; normalised: neutral wells 0, clomiphene wells 100; lysis activity, % at 15 µM; hit rate 0.2% among 360,000;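 active = mean lysis activity across replicates of at least 80%, whatever share of replicates individually reach that level; inactive = mean lysis activity below 80%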
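Assay system: C. neoformans cells. Amount: yeast cell density of 5 × 10^6 cells/mL. Technique: AK luminescence. Buffer or medium: YPD. Times: static 4 h at 37 °C with compound, 1 h detection. Dosing: single-point compound dose. Read-out: lysis from increased AK signal.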
CaV13 FRET inh = Disruptors of the CACNA1D IQ motif to Ca2+-dependent inactivation inhibitor domain association, primary screening, Förster resonance energy transfer in intact living … | HEK cells, CFP/YFP FRET ICDI-IQ, plate reader, 10 min; percent FRET-ratio fall versus neutral wells | inhibition, % at 12.3 µM | hit rate 0.098% among 340,000 | AID 743397;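 active = mean replicate inhibition of at least 30% and at least 1% of replicates passing that level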;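 also: 0% = median of the neutral control wells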
rRNA inh HTS = inhibitors of bacterial rRNA selective over humanized ribosomes; hit rate 1.6% among 350,000; GFP signal change (wild-type ribosome), % (test concentration not listed); E. coli WT GFP vs humanized-ribosome RFP mutants, fluorescence, 24 h; active compounds read low; DMSO median 0, no signal -100;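 active = significant combined selectivity score with lowered wild-type GFP, culture density cut under 30%, mutant RFP and density less affected; inactive = any of these conditions unmet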
CFTR F508del cor = correctors of CFTR F508del function in bronchial epithelial cells. AID 720511. hit rate 0.36% among 350,000. CFBE cells, YFP halide quenching; stimulated with forskolin plus potentiator P3; % fluorescence drop versus neutral controls. activity (quench increase), % at 7.58 µM;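 active = mean added fluorescence quench of at least 8% versus neutral control, with both replicates also reaching 8%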;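 also: cells transiently co-express mutant CFTR-F508del with the halide-sensitive YFP; corrector assay measuring rescue of mutant channel to the surface after 24 h compound exposure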
* = called active by the depositor; / = no result shown. Compounds with a hit are over-represented: about 1.7% of the library has one in this group of screens.

SMILES | Cneo AK release | CaV13 FRET inh | rRNA inh HTS | CFTR F508del cor
O=C(CN1C(=O)c2ccccc2S1(=O)=O)NCCSCc1c(F)cccc1Cl | -1 | -2 | -30* | -4
O=C(NNC(=O)C12CC3CC(CC(C3)C1)C2)c1ccccn1 | -1 | -5 | -43* | 3
COc1cc(C(=O)N2CCC(C(N)=O)CC2)ccc1OCc1c(C)noc1C | / | -5 | 0 | 9.4*
CCC(=O)N(C)C[C@H]1Oc2cc(-c3ccncc3)ccc2S(=O)(=O)N([C@@H](C)CO)C[C@H]1C | 0 | / | 0 | 0
Cc1ccc(-c2ccc3c(c2)O[C@@H](CN(C)Cc2ccc(F)cc2)[C@@H](C)CN([C@@H](C)CO)S3(=O)=O)cc1 | -8 | / | -7 | 3
Cc1ccccc1N=C(NO)c1nonc1N | / | -4 | -29* | -3
C(=NNc1ccc2ccccc2n1)c1ccccn1 | -3 | -12 | -41 | 8.2*
O=C(Cc1ccccc1)Nc1ccccc1N1CCN(c2ccccc2)CC1 | 2 | -8 | -23* | 1
CNC[C@@H]1Oc2ccc(NS(=O)(=O)c3ccc(Cl)cc3)cc2C(=O)N([C@H](C)CO)C[C@H]1C | 108* | / | 5 | 0
Oc1cccc(/C=N/N(Cc2ccccc2)c2ccccc2)c1 | / | 1 | -42* | 0
COc1ccccc1-c1cnc2c(c1)C(=O)N([C@H](C)CO)C[C@H](C)[C@@H](CN(C)C(C)=O)O2 | 8 | / | 2 | -4
O=C(COC(=O)c1ccccc1NCCO)NCCC1=CCCCC1 | 4 | -6 | -7 | 1
O=C(C[C@@H]1C[C@@H]2c3cc(NC(=O)CC4CC4)ccc3O[C@@H]2[C@@H](CO)O1)NCc1ccccn1 | 58 | / | 2 | -1
O=C(CN1C(=O)c2ccccc2C1=O)Nc1cccc(S(=O)(=O)Nc2ccccc2Cl)c1 | / | -20 | -26* | /
COc1cccc(CNC(=O)CSc2nc3ccc(C)cc3[nH]2)c1 | 0 | -20 | -4 | 8.4*
C[C@H]1CN([C@@H](C)CO)C(=O)c2cccc(NS(=O)(=O)c3ccc(Cl)cc3)c2O[C@@H]1CN(C)CC1CC1 | 89* | / | / | 4
COc1ccccc1/C=C/C(=O)NCC(=O)N/N=C/c1ccccc1 | / | -7 | -11 | 3
NC(=O)c1cc(C(N)=O)nc(Cl)n1 | / | -16 | 12 | -2
COc1ccccc1-c1nnc(C2CCN(S(=O)(=O)c3cccc([N+](=O)[O-])c3)CC2)o1 | 1 | -5 | -22* | 1
C(#CSCc1ccccc1)SCc1ccccc1 | -2 | -5 | 0 | 0
CCOc1ccc(C(C)NC(=S)NCc2ccc(F)cc2)cc1 (stereo not drawn) | 35 | / | -28 | 1
O=C(c1cccc(S(=O)(=O)N2CCOCC2)c1)N1CCCC(C(F)(F)F)C1 (stereo not drawn) | 0 | -5 | -3 | 10*
O=c1[nH]c(C2CCN(S(=O)(=O)c3ccc4c(c3)OCCO4)CC2)nc2c1nnn2Cc1ccccc1F | -1 | -8 | -28* | 3
O=C(c1ccco1)N(CCCN1CCOCC1)c1nc(-c2ccc(F)cc2)cs1 | -1 | -8 | -33* | /
COc1ccc(-c2ccc3n(c2=O)C[C@@H]2[C@@H](CO)[C@H](C(=O)N4CCOCC4)[C@H]3N2C)cc1 | 0 | / | -3 | /
SMILES | Cneo AK release | CaV13 FRET inh | rRNA inh HTS | CFTR F508del cor
Cc1[nH]n2c(=O)c3c(nc2c1-c1ccc(F)cc1)CCCC3 | / | -8 | 3 | -6
COc1ccc2c(=O)c(C(=O)NCCc3ccccc3)c[nH]c2c1 | -1 | -2 | -27* | 0
CC(C)CC#Cc1ccc([C@H]2[C@@H](CO)N3C(=O)CN(C(=O)Nc4cc(F)ccc4F)C[C@@H]23)cc1 | / | / | -16 | 1
COc1ccc(C#Cc2ccc([C@@H]3[C@H]4CN(C(=O)c5ccncc5)CCCCN4[C@H]3CO)cc2)cc1 | -3 | / | -34 | 4
C[C@H](CO)N1C[C@H](C)[C@H](CN(C)CC2CC2)Oc2cc(-c3cccc(C#N)c3)ccc2S1(=O)=O | 0 | / | 1 | 1
S=C(NCCc1ccccc1)Nc1cccc2cnccc12 | 2 | 3 | -27* | -2
COc1ccc(Cc2nnc(NC(=O)c3ccccc3[N+](=O)[O-])s2)cc1 | 1 | -4 | -30* | -1
